The source made the active and inactive calls. Unless noted, the rule behind the calls is not given here.
Columns and labels:
U-937 [1] = test: Inhibition of histone H4R3 methylation in human U937 cells at 50 uM after 24 hrs; assay type: functional, cell-based
Procedure, shortened: (§1)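 U937 cells treated at 50 µM for 24 h. Histones extracted with Triton buffer, then 0.2 M HCl overnight at 4 °C. 3–10 µg run on 15% SDS-PAGE and immunoblotted with anti-monomethyl-H3K4, monomethyl-H4R3 or dimethyl-H3R17 (1:500, overnight 4 °C), ECL detection. Loading controls: total H4 (H3K4), Ponceau Red (Arg marks).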

[2] = target: RmtA (Emericella nidulans) (UniProt Q5VLE3); test: Inhibition of Aspergillus nidulans RmtA at 70.4 uM
Procedure, shortened: (§2)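 Enzyme was GST-RmtA fusion expressed in E. coli BL21 and glutathione-affinity purified (500 ng), preincubated with compound for 15 min at room temperature. Then 20 µg chicken erythrocyte core histones and 0.55 µCi [3H]AdoMet were added, 30 min at 30 °C. Stopped with 25% TCA, filtered, counted by liquid scintillation.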

U-937 [3] = test: Inhibition of histone H3R17 methylation in human U937 cells at 50 uM after 24 hrs; assay type: functional, cell-based; procedure, shortened: as §1
[4] = target: T1, Histone-lysine N-methyltransferase SETD7 (Homo sapiens) (UniProt Q8WTS6); test: Inhibition of human recombinant SET7 assessed as histone H3 protein methylation at 100 uM
T1 sequence (whole entry): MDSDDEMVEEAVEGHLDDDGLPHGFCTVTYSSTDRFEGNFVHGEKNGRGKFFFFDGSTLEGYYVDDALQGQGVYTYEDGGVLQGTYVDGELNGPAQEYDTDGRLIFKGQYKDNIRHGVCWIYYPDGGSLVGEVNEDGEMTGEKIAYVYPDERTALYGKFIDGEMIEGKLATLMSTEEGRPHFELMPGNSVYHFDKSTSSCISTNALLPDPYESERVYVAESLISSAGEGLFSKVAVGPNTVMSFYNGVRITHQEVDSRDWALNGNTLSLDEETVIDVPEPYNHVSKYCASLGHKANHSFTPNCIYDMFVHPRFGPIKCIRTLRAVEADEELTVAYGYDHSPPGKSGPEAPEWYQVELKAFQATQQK
Procedure, shortened: (§3)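 Recombinant enzymes (0.2 µg) with substrate (0.5 µg: Npl3p for PRMT1, PABP1 for CARM1, histone H3 for SET7), 0.5 µM [3H]AdoMet and 100 µM compound in PBS pH 7.4 with 3.3% v/v DMSO, 90 min at 30 °C. Products separated by 10% SDS-PAGE, transferred to PVDF, detected by fluorography on film overnight.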

[5] = target: T2, Histone-arginine methyltransferase CARM1 (Homo sapiens) (UniProt Q86X55); test: Inhibition of human recombinant CARM1 assessed as poly(A) binding protein 1 methylation at 100 uM; procedure, shortened: as §3
T2 sequence (whole entry): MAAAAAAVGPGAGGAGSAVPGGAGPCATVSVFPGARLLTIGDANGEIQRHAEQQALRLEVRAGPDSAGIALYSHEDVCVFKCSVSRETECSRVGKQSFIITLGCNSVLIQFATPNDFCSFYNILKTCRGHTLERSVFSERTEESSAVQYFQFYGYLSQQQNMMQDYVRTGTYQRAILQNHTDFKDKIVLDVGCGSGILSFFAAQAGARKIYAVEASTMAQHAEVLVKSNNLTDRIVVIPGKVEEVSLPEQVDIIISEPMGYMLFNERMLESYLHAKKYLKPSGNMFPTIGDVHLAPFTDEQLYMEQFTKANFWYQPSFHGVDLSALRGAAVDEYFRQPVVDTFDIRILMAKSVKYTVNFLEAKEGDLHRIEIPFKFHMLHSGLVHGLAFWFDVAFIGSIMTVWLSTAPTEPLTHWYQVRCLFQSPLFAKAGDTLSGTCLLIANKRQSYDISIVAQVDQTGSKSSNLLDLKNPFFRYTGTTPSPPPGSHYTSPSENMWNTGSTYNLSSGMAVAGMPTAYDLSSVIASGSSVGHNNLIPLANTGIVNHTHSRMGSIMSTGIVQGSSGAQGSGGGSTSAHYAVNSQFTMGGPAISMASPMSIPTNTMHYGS

U-937 [6] = test: Inhibition of histone H3K4 methylation in human U937 cells at 50 uM after 24 hrs; assay type: functional, cell-based; procedure, shortened: as §1
[7] = target: RmtA (Emericella nidulans) (UniProt Q5VLE3); test: Inhibition of Aspergillus nidulans RmtA at 77 uM
[8] = target: Protein arginine N-methyltransferase 1 (Homo sapiens) (UniProt Q99873); test: Inhibition of human recombinant PRMT1 assessed as nuclear ribonucleoprotein Npl3p methylation at 100 uM; procedure, shortened: as §3
[9] = target: RmtA (Emericella nidulans) (UniProt Q5VLE3); test: Inhibition of Aspergillus nidulans RmtA at 90 uM
U-937 [10] = test: Induction of cell cycle arrest in human U937 cells at 25 uM after 30 hrs; assay type: functional, cell-based
Procedure, shortened: (§4)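 U937 cells in RPMI with 10% fetal calf serum, HEPES and glutamine, kept at 200000 cells/mL; treated at 25 µM for 30 h, then the distribution across cell cycle phases was analysed.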

U-937 [11] = test: Induction of apoptosis in human U937 cells at 25 uM after 30 hrs; assay type: functional
Procedure, shortened: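 Apoptosis read as caspase 3 activation by FACS, in U937 cells (RPMI, 10% fetal calf serum, 200000 cells/mL) exposed to 25 µM for 30 h.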

U-937 [12] = test: Induction of granulocytic differentiation in human U937 cells assessed as CD11c expression at 5 uM after 30 hrs; assay type: functional
Procedure, shortened: (§5)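 U937 cells treated for 30 h, then stained with PE-conjugated CD11c (PE mouse IgG1 as control) for 30 min at 4 °C in the dark and resuspended in PBS with PI (0.25 µg/mL). Read-out is percent CD11c-positive/PI-negative cells, with dead PI-positive cells excluded. Coloured compounds limited the top dose to 5 µM or lower.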

U-937 [13] = test: Induction of granulocytic differentiation in human U937 cells assessed as CD11c expression at 25 uM after 30 hrs; assay type: functional; procedure, shortened: as §5
[14] = target: RmtA (Emericella nidulans) (UniProt Q5VLE3); test: Inhibition of Aspergillus nidulans RmtA at 84.6 uM; procedure, shortened: as §2
[15] = target: RmtA (Emericella nidulans) (UniProt Q5VLE3); test: Inhibition of Aspergillus nidulans RmtA at 91.8 uM; procedure, shortened: as §2
[16] = target: RmtA (Emericella nidulans) (UniProt Q5VLE3); test: Inhibition of Aspergillus nidulans RmtA at 89.4 uM
U-937 [17] = test: Inhibition of human p300/CBP in U937 cells at 50 uM assessed as histone H3 acetylation; assay type: cell-based
Procedure, shortened: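 Source was U937 nuclear extract (10 µg per assay) as p300/CBP HAT, with histone H3 substrate and compound at 50 µM or DMSO control for 90 min. Acetyl-H3 detected by indirect ELISA, quantified against acetylated H3 peptide standard curves, […].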

[18] = target: T3, NAD-dependent protein deacetylase sirtuin-2 (Homo sapiens) (UniProt Q8IXJ6); test: Inhibition of human SIRT2 at 25 uM
T3 sequence (whole entry): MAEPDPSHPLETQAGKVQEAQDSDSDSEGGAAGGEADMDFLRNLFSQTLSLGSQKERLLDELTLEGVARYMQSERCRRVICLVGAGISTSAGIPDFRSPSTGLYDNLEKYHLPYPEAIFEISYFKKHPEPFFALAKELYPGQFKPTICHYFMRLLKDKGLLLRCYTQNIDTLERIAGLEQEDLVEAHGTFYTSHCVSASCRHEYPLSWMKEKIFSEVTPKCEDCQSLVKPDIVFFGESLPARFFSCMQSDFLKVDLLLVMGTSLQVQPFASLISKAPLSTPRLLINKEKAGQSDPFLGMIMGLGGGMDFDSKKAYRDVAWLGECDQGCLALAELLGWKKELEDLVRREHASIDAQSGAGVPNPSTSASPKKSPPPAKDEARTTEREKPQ
Procedure, shortened: (§6)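 Fluorescent two-stage assay. SIRT1 (1 U/well) or SIRT2 (5 U/well) with Fluor de Lys-SIRT1/2 substrate, NAD+ and compound at 25 µM, 37 °C for 2 h. Developer II containing nicotinamide then stopped the reaction and generated signal, read at ex 360/em 460 nm.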

U-937 [19] = test: Cell cycle arrest in human U937 cells assessed as accumulation at S/G2 phase at 25 uM after 30 hrs; assay type: functional, cell-based; procedure, shortened: as §4
[20] = target: T4, NAD-dependent protein deacetylase sirtuin-1 (Homo sapiens) (UniProt Q96EB6); test: Inhibition of human SIRT1 at 25 uM; procedure, shortened: as §6
T4 sequence (whole entry): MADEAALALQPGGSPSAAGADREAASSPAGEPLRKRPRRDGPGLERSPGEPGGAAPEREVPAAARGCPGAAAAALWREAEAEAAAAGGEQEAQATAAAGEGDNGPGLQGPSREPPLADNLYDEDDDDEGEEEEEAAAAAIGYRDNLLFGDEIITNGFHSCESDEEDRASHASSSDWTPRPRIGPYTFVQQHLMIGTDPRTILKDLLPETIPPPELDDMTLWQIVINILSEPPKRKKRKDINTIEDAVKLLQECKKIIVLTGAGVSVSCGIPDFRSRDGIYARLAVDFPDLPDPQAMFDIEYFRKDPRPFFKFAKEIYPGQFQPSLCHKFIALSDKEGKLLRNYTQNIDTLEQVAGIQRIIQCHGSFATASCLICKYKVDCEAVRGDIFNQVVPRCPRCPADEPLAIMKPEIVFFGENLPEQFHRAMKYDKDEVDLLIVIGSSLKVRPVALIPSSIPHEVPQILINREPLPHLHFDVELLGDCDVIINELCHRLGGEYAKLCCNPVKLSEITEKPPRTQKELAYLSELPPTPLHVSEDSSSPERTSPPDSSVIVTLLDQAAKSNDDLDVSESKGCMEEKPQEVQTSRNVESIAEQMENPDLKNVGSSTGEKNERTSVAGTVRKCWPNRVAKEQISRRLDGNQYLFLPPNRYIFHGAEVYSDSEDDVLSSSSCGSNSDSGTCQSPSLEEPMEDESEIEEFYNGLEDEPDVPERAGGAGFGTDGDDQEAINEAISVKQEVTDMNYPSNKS

RmtA = RmtA (Emericella nidulans, UniProt Q5VLE3); test: Inhibition of Aspergillus nidulans RmtA; procedure, shortened: as §2
[21] = target: Protein arginine N-methyltransferase 1 (Homo sapiens) (UniProt Q99873); test: Inhibition of human recombinant PRMT1 assessed as histone H4 methylation at 50 uM
[22] = target: RmtA (Emericella nidulans) (UniProt Q5VLE3); test: Inhibition of Aspergillus nidulans RmtA at 88.5 uM; procedure, shortened: as §2
U-937 [23] = test: Induction of granulocytic differentiation in human U937 cells assessed as CD11c expression at 1 uM after 30 hrs; assay type: functional; procedure, shortened: as §5
U-937 [24] = test: Cell cycle arrest in human U937 cells assessed as accumulation at G1/G2 phase at 25 uM after 30 hrs; assay type: functional, cell-based; procedure, shortened: as §4

RmtA (Emericella nidulans), sequence (Q5VLE3 as listed by the source): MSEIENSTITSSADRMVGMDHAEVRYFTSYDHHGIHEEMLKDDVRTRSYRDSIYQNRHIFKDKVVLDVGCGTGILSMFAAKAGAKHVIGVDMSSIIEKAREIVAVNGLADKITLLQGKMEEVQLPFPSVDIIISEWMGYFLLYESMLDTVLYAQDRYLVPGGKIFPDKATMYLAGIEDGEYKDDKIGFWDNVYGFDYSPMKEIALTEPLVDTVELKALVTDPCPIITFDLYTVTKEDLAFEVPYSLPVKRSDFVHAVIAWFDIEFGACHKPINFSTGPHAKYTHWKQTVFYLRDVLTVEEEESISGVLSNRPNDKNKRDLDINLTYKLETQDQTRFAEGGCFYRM
Protein arginine N-methyltransferase 1 (Homo sapiens), sequence (Q99873 whole entry, looked up): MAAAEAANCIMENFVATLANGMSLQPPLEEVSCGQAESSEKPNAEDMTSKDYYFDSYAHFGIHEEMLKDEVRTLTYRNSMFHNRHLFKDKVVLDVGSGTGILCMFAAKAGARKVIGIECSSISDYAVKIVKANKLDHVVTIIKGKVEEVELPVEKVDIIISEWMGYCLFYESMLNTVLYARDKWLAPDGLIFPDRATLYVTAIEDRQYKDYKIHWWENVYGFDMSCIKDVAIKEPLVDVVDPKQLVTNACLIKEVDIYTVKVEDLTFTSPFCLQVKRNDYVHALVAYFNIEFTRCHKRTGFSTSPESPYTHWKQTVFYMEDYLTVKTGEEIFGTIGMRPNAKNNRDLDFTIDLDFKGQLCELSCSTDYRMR
RmtA, sequence (Q5VLE3 whole entry): as the sequence (Q5VLE3 as listed by the source) above

Row | Compound | Activity (U-937 [1]) | Activity (U-937 [3]) | Activity [4] | Activity [5] | Activity (U-937 [6]) | Activity [8] | Activity (U-937 [11]) [%] | further results
1 | O=C(Nc1cc(Br)c(O)c(Br)c1)c1ccc(C(=O)Nc2cc(Br)c(O)c(Br)c2)cc1 | Active | Active | – | – | – | – | – | inhibition [2]: 0%
2 | O=C1/C(=C/c2ccc(O)c(Br)c2)CN(Cc2ccccc2)C/C1=C\c1ccc(O)c(Br)c1 | Active | Active | inactive | Active | Active | inactive | – | inhibition [7]: 0%
3 | O=C(c1cc(Br)c(O)c(Br)c1)c1cc(Br)c(O)c(Br)c1 | Active | Active | – | – | Active | – | – | inhibition [9]: 0%
4 | COc1cc(/C=C/C(=O)CC(=O)/C=C/c2ccc(O)c(OC)c2)ccc1O [CURCUMIN] | – | – | – | – | – | – | 8.5 | Activity (U-937 [10]): inactive; Activity (U-937 [12]): 25.3%; Activity (U-937 [13]): 25%
5 | CN1C2CCC1/C(=C\c1ccc(O)c(Br)c1)C(=O)/C2=C/c1ccc(O)c(Br)c1 | Active | Active | – | – | Active | – | – | inhibition [14]: 0%
6 | CC(C)(C(=O)/C=C/c1ccc(O)c(Br)c1)C(=O)/C=C/c1ccc(O)c(Br)c1 | Active | Active | – | – | – | – | – | inhibition [15]: 0%
7 | O=C1/C(=C/c2ccc(O)c(Br)c2)CCCC/C1=C\c1ccc(O)c(Br)c1 | Active | Active | inactive | Active | Active | inactive | – | inhibition [16]: 0%
8 | O=C1/C(=C/c2cc(Br)c(O)c(Br)c2)CSC/C1=C\c1cc(Br)c(O)c(Br)c1 | Active | Active | Active | Active | Active | Active | 40.7 | inhibition (U-937 [17]): 69%; Activity (U-937 [12]): 9.1%; inhibition [18]: 59%; Activity (U-937 [19]): Active; inhibition [20]: 54%; IC50 (RmtA): 45 µM; inhibition [21]: 73%
9 | O=C1/C(=C/c2ccc(O)c(Br)c2)CSC/C1=C\c1ccc(O)c(Br)c1 | Active | Active | inactive | Active | Active | inactive | – | inhibition [22]: 0%
10 | O=C(/C=C/c1cc(Br)c(O)c(Br)c1)c1cccc(C(=O)/C=C/c2cc(Br)c(O)c(Br)c2)c1 | Active | Active | Active | Active | Active | Active | 42.6 | inhibition (U-937 [17]): 83%; Activity (U-937 [23]): 38.8%; Activity (U-937 [24]): Active; inhibition [18]: 48%; inhibition [20]: 73%; IC50 (RmtA): 10 µM; inhibition [21]: 60%

From ChEMBL document CHEMBL1144710, “epigenetic multiple ligands: mixed histone/protein methyltransferase, acetyltransferase, and class III deacetylase (sirtuin) inhibitors” (J Med Chem, 2008)
